Results on seven compounds are retold here after ChEMBL document CHEMBL1129688, “ATP-citrate lyase as a target for hypolipidemic intervention. Design and synthesis of 2-substituted butanedioic acids as novel, potent inhibitors of the enzyme” (J Med Chem, 1996).

The target in assay [1] is T1, ATP-citrate synthase (Rattus norvegicus, UniProt P16638).
T1 sequence (P16638 whole entry): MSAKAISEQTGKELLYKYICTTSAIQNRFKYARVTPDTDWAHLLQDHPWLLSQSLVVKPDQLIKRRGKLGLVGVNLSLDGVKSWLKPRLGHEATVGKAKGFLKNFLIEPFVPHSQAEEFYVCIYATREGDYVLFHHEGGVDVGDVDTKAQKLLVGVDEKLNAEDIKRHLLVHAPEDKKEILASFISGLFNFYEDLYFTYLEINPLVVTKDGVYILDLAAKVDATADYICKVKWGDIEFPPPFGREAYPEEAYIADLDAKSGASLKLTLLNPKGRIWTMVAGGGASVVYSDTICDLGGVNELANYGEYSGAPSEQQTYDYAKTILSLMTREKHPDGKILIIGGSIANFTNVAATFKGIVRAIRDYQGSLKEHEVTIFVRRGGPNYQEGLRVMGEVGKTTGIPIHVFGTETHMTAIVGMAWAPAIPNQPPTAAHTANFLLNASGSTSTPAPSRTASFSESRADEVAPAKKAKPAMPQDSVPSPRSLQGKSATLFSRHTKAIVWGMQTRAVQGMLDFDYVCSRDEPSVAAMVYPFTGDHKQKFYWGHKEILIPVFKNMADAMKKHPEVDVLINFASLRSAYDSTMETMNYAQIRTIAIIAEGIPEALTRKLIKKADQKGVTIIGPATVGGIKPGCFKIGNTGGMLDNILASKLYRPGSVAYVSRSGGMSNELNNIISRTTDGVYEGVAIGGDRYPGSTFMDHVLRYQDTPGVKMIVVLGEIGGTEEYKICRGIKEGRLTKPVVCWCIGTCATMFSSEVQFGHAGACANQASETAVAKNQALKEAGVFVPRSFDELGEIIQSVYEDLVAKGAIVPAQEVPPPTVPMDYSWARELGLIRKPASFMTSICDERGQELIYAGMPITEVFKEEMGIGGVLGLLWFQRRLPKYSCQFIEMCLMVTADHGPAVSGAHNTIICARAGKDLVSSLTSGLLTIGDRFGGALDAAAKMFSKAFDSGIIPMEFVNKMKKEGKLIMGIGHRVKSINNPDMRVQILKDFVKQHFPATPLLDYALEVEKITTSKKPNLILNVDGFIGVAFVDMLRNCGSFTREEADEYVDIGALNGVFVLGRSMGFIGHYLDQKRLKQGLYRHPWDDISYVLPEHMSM
Description: Inhibition of recombinant ATP-Citrate Lyase activity as […] dehydrogenase catalyzed reduction of oxaloacetate by NADH. As to conditions: in the assay text read “purified rat ATP-Citrate Lyase” for “recombinant ATP-Citrate Lyase”. Summed up: (§1)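 Purified rat ACL or recombinant human ACL was assayed by coupling oxaloacetate formation to malate dehydrogenase reduction with NADH. Buffer: Tris 100 mM pH 8.0, MgCl2 10 mM, KCl 10 mM, DTT 10 mM, plus ATP and NADH. CoA was 200 μM, and citrate was added to 100 μM (its Km) to start the reaction. A340 decrease was followed over 20 min. Ki came from fitting v = Vmax/(2 + [I]/Ki), assuming citrate-competitive inhibition.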

Assay [2] concerns the target T2, ATP-citrate synthase (Homo sapiens, UniProt P53396).
T2 sequence (P53396 whole entry): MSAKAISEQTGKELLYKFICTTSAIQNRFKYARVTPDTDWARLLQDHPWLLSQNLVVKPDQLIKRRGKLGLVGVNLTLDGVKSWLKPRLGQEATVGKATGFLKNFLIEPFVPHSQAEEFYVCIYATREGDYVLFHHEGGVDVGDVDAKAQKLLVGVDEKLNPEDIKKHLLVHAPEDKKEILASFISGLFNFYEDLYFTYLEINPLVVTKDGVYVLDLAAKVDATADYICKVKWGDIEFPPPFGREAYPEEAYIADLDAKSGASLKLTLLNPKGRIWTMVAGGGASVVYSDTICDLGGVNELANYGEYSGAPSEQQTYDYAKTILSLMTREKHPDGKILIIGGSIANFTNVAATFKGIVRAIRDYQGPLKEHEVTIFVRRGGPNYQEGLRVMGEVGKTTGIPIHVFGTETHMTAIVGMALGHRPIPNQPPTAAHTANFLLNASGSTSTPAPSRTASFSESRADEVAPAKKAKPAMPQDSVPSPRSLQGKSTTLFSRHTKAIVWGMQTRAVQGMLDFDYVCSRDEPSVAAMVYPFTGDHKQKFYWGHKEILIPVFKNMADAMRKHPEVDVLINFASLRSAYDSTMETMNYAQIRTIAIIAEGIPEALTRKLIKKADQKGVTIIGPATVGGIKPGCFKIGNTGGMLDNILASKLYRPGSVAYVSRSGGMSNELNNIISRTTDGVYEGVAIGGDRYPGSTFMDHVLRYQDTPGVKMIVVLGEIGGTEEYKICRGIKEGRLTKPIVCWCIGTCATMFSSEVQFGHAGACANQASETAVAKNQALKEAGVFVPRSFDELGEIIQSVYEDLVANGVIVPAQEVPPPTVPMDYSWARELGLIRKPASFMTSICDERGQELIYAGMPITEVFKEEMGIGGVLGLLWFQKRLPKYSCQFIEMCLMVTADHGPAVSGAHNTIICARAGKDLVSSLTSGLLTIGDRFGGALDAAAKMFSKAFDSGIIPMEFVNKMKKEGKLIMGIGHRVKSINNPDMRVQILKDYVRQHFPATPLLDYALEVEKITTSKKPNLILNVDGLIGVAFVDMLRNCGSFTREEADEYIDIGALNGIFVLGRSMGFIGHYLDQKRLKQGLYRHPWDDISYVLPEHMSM
Briefly: Inhibitory activity against human recombinant ATP-Citrate Lyase was measured by the […] dehydrogenase catalyzed reduction of oxaloacetate by NADH. Summed up:
as §1

In assay [3] the test system is HepG2. Briefly: Percent control of ATP levels in human hepatoma cell line, HepG2 at 1000 uM concentration. The class given is functional. Summed up:
(§2)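 Serum-starved HepG2 cells (grown to 80–90% confluence in DMEM/10% FCS, then overnight without serum) were exposed to vehicle or compound at the stated final concentration for 2.5 h. Cellular ATP was then measured as a toxicity check and expressed as % of vehicle control.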

Assay [4] relates to HepG2. Briefly: Percent control of ATP levels in human hepatoma cell line, HepG2 at 100 uM concentration. The class given is functional. The essentials: as §2
Assay [5] relates to HepG2. Briefly: Percent reduction of cholesterol synthesis in human hepatoma cell line HepG2 at 1000 uM concentration. The class given is functional. The essentials:
(§3)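 HepG2 cells were grown in DMEM with Hepes, bicarbonate, glutamine and 10% FCS to 80–90% confluence, then kept overnight serum-free. Vehicle or compound was added at the stated final concentration for 2.5 h. ³H2O (71 μCi/mmol) was present for the final 90 min. Synthesis rates came from ³H incorporated into cellular cholesterol or fatty acids, relative to vehicle control.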

Assay [6] concerns HepG2. Description: Percent reduction of fatty acid synthesis in human hepatoma cell line HepG2 at 1000 uM concentration. The class given is functional. The essentials:
as §3

In assay [7] the test system is HepG2. Briefly: Percent reduction of fatty acid synthesis in human hepatoma cell line HepG2 at 100 uM concentration. Format: functional. Details: scale not given: the % may be the effect or the level left. The essentials: as §3
Assay [8] has as its system HepG2. Description: Percent reduction of fatty acid synthesis in human hepatoma cell line HepG2 at 300 uM concentration. Format: functional. The arrangement: scale not given: the % may be the effect or the level left. The essentials:
as §3

Assay [9] relates to HepG2. Briefly: Percent control of ATP levels in human hepatoma cell line HepG2 at 1000 uM concentration. The class given is functional. The essentials:
as §2

The subject of assay [10] is HepG2. Briefly: Percent control of ATP levels in human hepatoma cell line HepG2 at 100 uM concentration. The class given is functional. Summed up: as §2
Assay [11] relates to HepG2. Description: Percent reduction of cholesterol synthesis in human hepatoma cell line HepG2 at 300 uM concentration. The class given is functional. The arrangement: scale not given: the % may be the effect or the level left. The essentials: as §3
Assay [12] relates to HepG2. Briefly: Percent reduction of cholesterol synthesis in human hepatoma cell line, HepG2 at 100 uM concentration. The class given is functional. The arrangement: scale not given: the % may be the effect or the level left. The essentials:
as §3

The subject of assay [13] is HepG2. Briefly: Percent control of ATP levels in human hepatoma cell line HepG2 at 300 uM concentration. The class given is functional. The essentials:
as §2

Assay [14] concerns HepG2. Briefly: Percent control of ATP levels in human hepatoma cell line HepG2 at 10 uM concentration. The class given is functional. Summed up:
as §2

Assay [15] deals with HepG2. Briefly: Percent control of ATP levels in human hepatoma cell line HepG2 at 30 uM concentration. The class given is functional. The essentials:
as §2

Assay [16] has as its system HepG2. Description: Percent reduction of cholesterol synthesis in human hepatoma cell line HepG2 at 100 uM concentration. The class given is functional. The arrangement: scale not given: the % may be the effect or the level left. The essentials:
as §3

For assay [17], the system named is HepG2. Description: Percent reduction of cholesterol synthesis in human hepatoma cell line HepG2 at 10 uM concentration. The class given is functional. Details: scale not given: the % may be the effect or the level left. The essentials: as §3
Assay [18] has as its system HepG2. Description: Percent reduction of fatty acid synthesis in human hepatoma cell line HepG2 at 10 uM concentration. Format: functional. The arrangement: scale not given: the % may be the effect or the level left. The essentials: as §3
Assay [19] has as its system HepG2. Briefly: Percent reduction of fatty acid synthesis in human hepatoma cell line, HepG2 at 1000 uM concentration. Format: functional. The arrangement: scale not given: the % may be the effect or the level left. Summed up:
as §3

Assay [20] has as its system HepG2. Briefly: Percent reduction of cholesterol synthesis in human hepatoma cell line, HepG2 at 1000 uM concentration. Format: functional. The arrangement: scale not given: the % may be the effect or the level left. The essentials:
as §3

Assay [21] deals with HepG2. Description: Percent reduction of fatty acid synthesis in human hepatoma cell line HepG2 at 20 uM concentration. Format: functional. The arrangement: scale not given: the % may be the effect or the level left. Summed up:
as §3

Assay [22] concerns HepG2. Description: Percent control of ATP levels in human hepatoma cell line HepG2 at […] uM concentration. The class given is functional.
The test system of assay [23] is HepG2. Description: Percent control of ATP levels in human hepatoma cell line HepG2 at 20 uM concentration. The class given is functional. Summed up:
as §2

Assay [24] deals with HepG2. Description: Percent reduction of cholesterol synthesis in human hepatoma cell line HepG2 at 20 uM concentration. The arrangement: scale not given: the % may be the effect or the level left. Format: functional. Summed up: as §3

pKi: −log10 of the molar value.

The pKi is the negative decadic logarithm of the Ki, by convention in mol/L. On to `O=C(O)CC(O)(CSCCCCCCc1ccccc1)C(=O)O` (stereo unspecified), for which the pKi on ATP-citrate synthase [1] is 3.15; at ATP-citrate synthase [2], 3.49.
Regarding `CC(=O)OCOC(=O)CC(O)(CSCCCCCCc1ccc(Cl)cc1Cl)C(=O)OCOC(C)=O` (stereo unspecified), the values for the Control with HepG2 [3], in the assay with HepG2 [4] and with HepG2 [7] were 60%, 111% and 100%, respectively. Besides, in the assay with HepG2 [5], the “Cholesterol synthesis (% of vehicle control)” value came out at 13%. Moreover, the “Fatty acid synthesis (% of vehicle control)” value with HepG2 [6] was 16%.
Take `O=C(O)C[C@@](O)(C(=O)O)[C@H](O)C(=O)O`: the Control turned out to be 79% in the assay with HepG2 [8]; 104% in the assay with HepG2 [9]; 100% in the assay on HepG2 [10]; 40% with HepG2 [11]; 110% with HepG2 [12]; 87% in the assay on HepG2 [7]. The compound further had a Control with HepG2 [13] of 103%. In addition, the “Cholesterol synthesis (% of vehicle control)” value in the assay with HepG2 [5] is 15%. Also, the “Fatty acid synthesis (% of vehicle control)” value in the assay on HepG2 [6] is 57%.
`CCOC(=O)CC(O)(CSCCCCCCc1ccc(Cl)cc1Cl)C(=O)OCC` (stereo unspecified): the Control is reported as 81% in the assay on HepG2 [10]; 91% in the assay with HepG2 [14]; 86% in the assay on HepG2 [15]; 3% with HepG2 [16]; 6% in the assay with HepG2 [7].
Turning to `COC(=O)CC(CSCCCCCCc1ccc(Cl)cc1Cl)C(=O)OC` (stereo unspecified), the Control with HepG2 [14] is given as 96%; in the assay on HepG2 [15], 91%; with HepG2 [17], 78%; with HepG2 [18], 105%.
With `O=C(O)CC(O)(CSCCCCCCc1ccc(Cl)cc1Cl)C(=O)O` (stereo unspecified), the negative-log Ki (pKi) at ATP-citrate synthase [1] is 5.48. For the same compound, the values for the Control in the assay with HepG2 [19], in the assay with HepG2 [3] and in the assay with HepG2 [20] were 107%, 100% and 116%, respectively.
On to `O=C(O)CC(O)(CSCCCCCc1ccc(Cl)cc1Cl)C(=O)O` (stereo unspecified), for which, on ATP-citrate synthase [1], the pKi was 5.17. Moreover, the Control with HepG2 [21] is given as 96%; in the assay on HepG2 [22] it was 84%; in the assay on HepG2 [23] it was 102%; in the assay with HepG2 [24] it was 104%. Also, the “Cholesterol synthesis (% of vehicle control)” value with HepG2 [5] came out at 14%. The “Fatty acid synthesis (% of vehicle control)” value in the assay with HepG2 [6] is recorded as 16%.
